Reference: ChEMBL document CHEMBL1131093, “ATP-Citrate lyase as a target for hypolipidemic intervention. 2. Synthesis and evaluation of (3R,5S)-omega-substituted-3-carboxy-3, 5-dihydroxyalkanoic acids and their gamma-lactone prodrugs as inhibitors of the enzyme in vitro and in vivo” (J Med Chem, 1998)

Tests used:
ATP-citrate synthase [1] = target: T1, ATP-citrate synthase (Homo sapiens, UniProt P53396); assay: Inhibitory activity against human recombinant ATP-Citrate Lyase (ACL) enzyme
T1 sequence (P53396 whole entry): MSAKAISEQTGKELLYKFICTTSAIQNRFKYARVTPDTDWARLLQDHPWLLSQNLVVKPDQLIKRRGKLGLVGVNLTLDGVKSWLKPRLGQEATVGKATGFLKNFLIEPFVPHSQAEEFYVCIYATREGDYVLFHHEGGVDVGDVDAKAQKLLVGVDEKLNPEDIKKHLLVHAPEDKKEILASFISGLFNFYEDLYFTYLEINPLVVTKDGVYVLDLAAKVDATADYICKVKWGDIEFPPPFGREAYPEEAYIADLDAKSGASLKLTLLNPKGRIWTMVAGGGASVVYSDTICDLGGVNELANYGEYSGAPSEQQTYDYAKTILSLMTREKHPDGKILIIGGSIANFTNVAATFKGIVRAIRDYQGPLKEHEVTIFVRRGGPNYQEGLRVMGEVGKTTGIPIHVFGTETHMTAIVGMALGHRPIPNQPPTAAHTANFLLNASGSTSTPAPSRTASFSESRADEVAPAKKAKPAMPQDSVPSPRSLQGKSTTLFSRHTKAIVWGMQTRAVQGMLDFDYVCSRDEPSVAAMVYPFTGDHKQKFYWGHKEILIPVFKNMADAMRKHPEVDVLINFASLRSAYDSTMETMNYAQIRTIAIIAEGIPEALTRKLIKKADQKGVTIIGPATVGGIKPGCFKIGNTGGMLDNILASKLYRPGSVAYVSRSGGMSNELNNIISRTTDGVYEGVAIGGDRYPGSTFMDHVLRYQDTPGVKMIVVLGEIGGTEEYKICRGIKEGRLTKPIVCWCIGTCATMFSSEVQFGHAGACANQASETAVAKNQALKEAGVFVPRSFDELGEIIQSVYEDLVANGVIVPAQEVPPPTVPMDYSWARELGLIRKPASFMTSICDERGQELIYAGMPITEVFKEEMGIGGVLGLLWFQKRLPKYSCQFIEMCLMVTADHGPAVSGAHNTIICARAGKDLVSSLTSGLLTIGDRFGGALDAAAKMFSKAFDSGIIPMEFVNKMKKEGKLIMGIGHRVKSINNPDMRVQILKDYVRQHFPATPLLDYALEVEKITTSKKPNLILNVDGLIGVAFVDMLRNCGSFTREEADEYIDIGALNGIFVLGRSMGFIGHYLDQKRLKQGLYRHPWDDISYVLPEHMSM
Method in brief: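 Human recombinant ATP-citrate lyase was used. Lactone intermediates were hydrolysed with aqueous NaOH to the hydroxy acid before being added to the enzyme buffer mix. Potency was reported as the reversible Ki.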

ATP-citrate synthase [2] = target: T2, ATP-citrate synthase (Rattus norvegicus, UniProt P16638); assay: Inhibitory activity was tested against rat ATP-Citrate Lyase (ACL) enzyme
T2 sequence (P16638 whole entry): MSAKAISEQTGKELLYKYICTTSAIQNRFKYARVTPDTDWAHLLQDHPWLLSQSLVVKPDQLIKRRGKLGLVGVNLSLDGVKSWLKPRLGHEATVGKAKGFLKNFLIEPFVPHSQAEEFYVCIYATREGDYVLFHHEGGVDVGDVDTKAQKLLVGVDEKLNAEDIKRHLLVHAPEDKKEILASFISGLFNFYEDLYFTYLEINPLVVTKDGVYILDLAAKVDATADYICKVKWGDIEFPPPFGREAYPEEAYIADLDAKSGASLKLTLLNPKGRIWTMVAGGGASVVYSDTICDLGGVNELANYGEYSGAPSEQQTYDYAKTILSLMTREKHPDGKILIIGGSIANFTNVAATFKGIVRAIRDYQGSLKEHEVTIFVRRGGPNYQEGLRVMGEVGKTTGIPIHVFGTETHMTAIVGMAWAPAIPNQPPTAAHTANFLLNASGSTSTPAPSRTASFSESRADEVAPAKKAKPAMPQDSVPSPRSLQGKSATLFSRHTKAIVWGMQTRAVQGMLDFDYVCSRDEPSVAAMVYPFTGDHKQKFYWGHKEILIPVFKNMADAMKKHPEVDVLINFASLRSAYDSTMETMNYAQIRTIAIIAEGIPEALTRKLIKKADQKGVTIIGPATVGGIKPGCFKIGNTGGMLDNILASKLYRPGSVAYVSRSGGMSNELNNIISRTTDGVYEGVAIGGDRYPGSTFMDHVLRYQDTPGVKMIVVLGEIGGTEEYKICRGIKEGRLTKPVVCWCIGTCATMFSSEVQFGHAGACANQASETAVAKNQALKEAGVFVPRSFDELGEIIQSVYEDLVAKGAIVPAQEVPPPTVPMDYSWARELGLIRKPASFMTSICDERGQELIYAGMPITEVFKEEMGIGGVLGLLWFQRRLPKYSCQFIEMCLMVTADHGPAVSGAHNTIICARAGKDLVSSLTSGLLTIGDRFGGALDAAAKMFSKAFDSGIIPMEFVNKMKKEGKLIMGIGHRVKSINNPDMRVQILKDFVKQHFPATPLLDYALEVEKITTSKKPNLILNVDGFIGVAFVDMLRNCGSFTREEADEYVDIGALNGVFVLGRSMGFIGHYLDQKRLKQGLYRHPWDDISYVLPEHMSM

Rattus norvegicus [3] = assay: % Reduction of plasma triglyceride in the rat was measured at dose 75 mg/kg/d; assay type: functional
Method in brief: (§1)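 Male Sprague-Dawley rats were kept on a reverse 12 h light/12 h dark cycle with free access to RM1 powdered diet and water. Compound was given orally by gavage as two doses 24 h apart. Blood was drawn mid dark cycle, 4 h after the second dose, into EDTA. Plasma was separated at 1500g for 15 min. Triglyceride was measured enzymatically (GPO-PAP) and reported as % reduction from control.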

Rattus norvegicus [4] = assay: % Reduction of plasma triglyceride in the rat was measured at dose 37.5 mg/kg/d; assay type: functional; method in brief: as §1
ATP-citrate synthase [5] = target: T2, ATP-citrate synthase; assay: Inhibitory activity was tested against ATP-Citrate Lyase (ACL) enzyme in rat
[6] = target: T3, ATP-citrate synthase (Homo sapiens) (UniProt P53396); assay: Inhibitory activity was tested against human recombinant ATP-Citrate Lyase (ACL) enzyme at 100 uM
T3 sequence (whole entry): T1 sequence (P53396 whole entry)

HepG2 [7] = assay: Inhibition of fatty acid synthesis in HepG2 cells was measured at 3 uM concentration.; assay type: functional, Homo sapiens; design: scale not given: the % may be the effect or the level left
Method in brief: (§2)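 Compounds were applied to HepG2 cells as their γ-lactone prodrugs. De novo cholesterol synthesis, fatty acid synthesis and cellular ATP levels were each expressed as % of control. Significance was marked at p < 0.001.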

HepG2 [8] = assay: Inhibition of ATP levels in HepG2 cells was measured at 10 uM concentration.; assay type: functional, Homo sapiens; design: scale not given: the % may be the effect or the level left; method in brief: as §2
HepG2 [9] = assay: Inhibition of cholesterol synthesis in HepG2 cells was measured at 3 uM concentration.; assay type: functional, Homo sapiens; design: scale not given: the % may be the effect or the level left; method in brief: as §2
HepG2 [10] = assay: Inhibition of ATP levels in HepG2 cells was measured at 3 uM concentration.; assay type: functional, Homo sapiens; design: scale not given: the % may be the effect or the level left; method in brief: as §2
HepG2 [11] = assay: Inhibition of fatty acid synthesis in HepG2 cells was measured at 10 uM concentration.; assay type: functional, Homo sapiens; design: scale not given: the % may be the effect or the level left; method in brief: as §2
HepG2 [12] = assay: Inhibition of cholesterol synthesis in HepG2 cells was measured at 10 uM concentration.; assay type: functional, Homo sapiens; design: scale not given: the % may be the effect or the level left; method in brief: as §2

SMILES | Ki (ATP-citrate synthase [1]) | also measured
Cc1cn(CCCCC[C@@H](O)C[C@](O)(CC(=O)O)C(=O)O)c2ccc(Cl)cc12 | 9500 nM | –
O=C(O)C[C@@](O)(C[C@H](O)CCCCCCc1ccc(Cl)cc1-n1cccc1)C(=O)O | 3900 nM | –
O=C(O)C[C@@](O)(C[C@H](O)CCCCCCc1ccc(Cl)cc1-c1ccc(Cl)cc1Cl)C(=O)O | 21000 nM | –
O=C(O)C[C@@](O)(C[C@H](O)CCCCCn1cc(-c2ccccc2)c2cc(Cl)ccc21)C(=O)O | 11000 nM | –
Cc1cn(-c2cc(Cl)ccc2CCCCCC[C@@H](O)C[C@](O)(CC(=O)O)C(=O)O)cc1C (stereo in doubt; 58) | 300 nM | –
O=C(O)C[C@@](O)(C[C@H](O)CCCCCn1c(-c2ccccc2)cc2cc(Cl)ccc21)C(=O)O | 370 nM | –
Cc1cn(-c2cc(Cl)ccc2CCCCCC[C@@H](O)C[C@](O)(CC(=O)O)C(=O)O)cc1C (stereo in doubt; (-)-58) | 340 nM | –
O=C(O)C[C@@](O)(C[C@H](O)CCCCCn1ccc2ccc(Cl)cc21)C(=O)O | 41000 nM | –
O=C(O)C[C@@](O)(C[C@@H](O)CCCCCCc1ccc(Cl)cc1Cl)C(=O)O | 2000 nM | –
O=C(O)C[C@@](O)(C[C@H](O)CCCCCCc1ccc(Cl)cc1Cl)C(=O)O (stereo in doubt; (+)-45) | 880 nM | Ki (ATP-citrate synthase [2]): 700 nM
O=C(O)C[C@@](O)(C[C@H](O)CCCCCn1cc(Cc2ccccc2)c2cc(Cl)ccc21)C(=O)O | 2900 nM | –
O=C(O)C[C@](O)(C(=O)O)[C@@H](O)CCCCCCCCc1ccc(Cl)cc1Cl | 18000 nM | –
O=C(O)C[C@@]1(O)C[C@@H](CCCCCCc2ccc(Cl)cc2COc2ccccc2)OC1=O | – | Reduction (Rattus norvegicus [3]): 34%; Reduction (Rattus norvegicus [4]): 22%
O=C(O)C[C@@](O)(C[C@H](O)CCCCCn1c2c(c3cc(Cl)ccc31)CCCC2)C(=O)O | 2900 nM | –
Cc1cn(-c2cc(Cl)ccc2CCCCCC[C@@H](O)C[C@](O)(CC(=O)O)C(=O)O)cc1C (stereo in doubt; (+)-58) | 580 nM | –
COc1cc(Cl)ccc1CCCCCC[C@@H](O)C[C@](O)(CC(=O)O)C(=O)O | 19000 nM | –
Cc1ccc(-c2cc(Cl)ccc2CCCCCC[C@@H](O)C[C@](O)(CC(=O)O)C(=O)O)cc1 | 2700 nM | –
O=C(O)C[C@@](O)(C[C@H](O)CCCCCC1c2ccccc2-c2cc(Cl)ccc21)C(=O)O (some centres undefined) | 220 nM | –
O=C(O)C[C@@](O)(C[C@H](O)CCCCCCc1ccc(Cl)cc1Cl)C(=O)O (stereo in doubt; (-)-45) | 770 nM | Ki (ATP-citrate synthase [2]): 700 nM
N[C@H](C(=O)O)[C@@](O)(CC(=O)O)C(=O)O | – | Ki (ATP-citrate synthase [5]): 11000 nM
O=C(O)C[C@@](O)(CC(=O)CCCCCCc1ccc(Cl)cc1Cl)C(=O)O | – | Ki (ATP-citrate synthase [2]): 1200 nM

SMILES | Ki (ATP-citrate synthase [1]) | also measured
Cc1ccc(C)n1-c1cc(Cl)ccc1CCCCCC[C@@H](O)C[C@](O)(CC(=O)O)C(=O)O | – | inhibition [6]: 67%
O=C(O)C[C@@]1(O)C[C@@H](CCCCCCc2ccc(Cl)cc2Cl)OC1=O | – | Reduction (Rattus norvegicus [3]): 56%; Reduction (Rattus norvegicus [4]): 31%; Control (HepG2 [7]): 114%; Control (HepG2 [8]): 97%; Control (HepG2 [9]): 98%; Control (HepG2 [10]): 97%; Control (HepG2 [11]): 74%; Control (HepG2 [12]): 53%
O=C(O)C[C@@](O)(C[C@H](O)CCCCCCn1ccc2cc(Cl)ccc21)C(=O)O | 3200 nM | –
O=C(O)C[C@@](O)(C[C@H](O)CCCCCn1c2ccccc2c2cc(Cl)ccc21)C(=O)O | 710 nM | –
O=C(O)C[C@@](O)(C[C@H](O)CCCCCCc1ccc(Cl)cc1O)C(=O)O | – | inhibition [6]: 24%
O=C(O)C[C@@](O)(C[C@H](O)CCCCn1ccc2cc(Cl)ccc21)C(=O)O | 160000 nM | –
O=C(O)C[C@@](O)(C[C@H](O)CCCCCn1ccc2cc(Cl)ccc21)C(=O)O | 3500 nM | –
O=C(O)C[C@@]1(O)C[C@@H](CCCCCn2c3ccccc3c3cc(Cl)ccc32)OC1=O | – | Reduction (Rattus norvegicus [3]): 33%; Reduction (Rattus norvegicus [4]): 16%
O=C(O)[C@@H](O)[C@@](O)(C[C@H](O)CCCCCCc1ccc(Cl)cc1Cl)C(=O)O | 620 nM | –
COc1ccc(-c2cc(Cl)ccc2CCCCCC[C@@H](O)C[C@](O)(CC(=O)O)C(=O)O)cc1 | 5100 nM | –
O=C(O)[C@H](O)[C@@](O)(C[C@H](O)CCCCCCc1ccc(Cl)cc1Cl)C(=O)O | 550 nM | –
O=C(O)C[C@@](O)(C[C@H](O)CCCCCCc1ccc(Cl)cc1-c1ccccc1)C(=O)O | 750 nM | –
O=C(O)C[C@@](O)(C[C@H](O)CCCCCn1ccc2cc(Cl)cc(Cl)c21)C(=O)O | 1800 nM | –
O=C(O)C[C@@](O)(C[C@H](O)CCCCCCc1ccc(Cl)cc1OCc1ccccc1)C(=O)O | 1100 nM | –
Cc1cc2cc(Cl)ccc2n1CCCCC[C@@H](O)C[C@](O)(CC(=O)O)C(=O)O | 13000 nM | –
O=C(O)C[C@@](O)(CCCCCCCCc1ccc(Cl)cc1Cl)C(=O)O | – | Ki (ATP-citrate synthase [5]): 2900 nM
O=C(O)C[C@@](O)(C[C@H](O)CCCCCCc1ccc(Cl)cc1-c1ccc(Cl)cc1)C(=O)O | 5000 nM | –
O=C(O)C[C@](O)(C(=O)O)[C@@H](O)CCCCCCCc1ccc(Cl)cc1Cl | 5700 nM | –
O=C(O)C[C@@](O)(C[C@H](O)CCCCCCc1ccc(Cl)cc1-c1ccc(F)cc1)C(=O)O | 2700 nM | –
O=C(O)C[C@@]1(O)C[C@@H](CCCCCC2c3ccccc3-c3cc(Cl)ccc32)OC1=O (some centres undefined) | – | Reduction (Rattus norvegicus [3]): 16%; Reduction (Rattus norvegicus [4]): 5%
O=C(O)C[C@@](O)(C[C@H](O)CCCCCn1cc([N+](=O)[O-])c2cc(Cl)ccc21)C(=O)O | 64000 nM | –
